Data: ChEMBL document CHEMBL2331236, “Synthesis and biological evaluation of 1-(2-hydroxy-3-phenyloxypropyl)piperazine derivatives as T-type calcium channel blockers” (Bioorg Med Chem Lett, 2013)

Experiments:
[1] = target: T1, Voltage-dependent T-type calcium channel subunit alpha-1G (Homo sapiens, UniProt O43497); assay: Inhibition of alpha-1G calcium channel in human HEK293 cells at 10 uM by FDSS6000 fluorescence-based assay
[2] = target: Voltage-gated inwardly rectifying potassium channel KCNH2 (Homo sapiens, UniProt Q12809); assay: Inhibition of human ERG
Sequence of Voltage-gated inwardly rectifying potassium channel KCNH2 (Q12809 whole entry): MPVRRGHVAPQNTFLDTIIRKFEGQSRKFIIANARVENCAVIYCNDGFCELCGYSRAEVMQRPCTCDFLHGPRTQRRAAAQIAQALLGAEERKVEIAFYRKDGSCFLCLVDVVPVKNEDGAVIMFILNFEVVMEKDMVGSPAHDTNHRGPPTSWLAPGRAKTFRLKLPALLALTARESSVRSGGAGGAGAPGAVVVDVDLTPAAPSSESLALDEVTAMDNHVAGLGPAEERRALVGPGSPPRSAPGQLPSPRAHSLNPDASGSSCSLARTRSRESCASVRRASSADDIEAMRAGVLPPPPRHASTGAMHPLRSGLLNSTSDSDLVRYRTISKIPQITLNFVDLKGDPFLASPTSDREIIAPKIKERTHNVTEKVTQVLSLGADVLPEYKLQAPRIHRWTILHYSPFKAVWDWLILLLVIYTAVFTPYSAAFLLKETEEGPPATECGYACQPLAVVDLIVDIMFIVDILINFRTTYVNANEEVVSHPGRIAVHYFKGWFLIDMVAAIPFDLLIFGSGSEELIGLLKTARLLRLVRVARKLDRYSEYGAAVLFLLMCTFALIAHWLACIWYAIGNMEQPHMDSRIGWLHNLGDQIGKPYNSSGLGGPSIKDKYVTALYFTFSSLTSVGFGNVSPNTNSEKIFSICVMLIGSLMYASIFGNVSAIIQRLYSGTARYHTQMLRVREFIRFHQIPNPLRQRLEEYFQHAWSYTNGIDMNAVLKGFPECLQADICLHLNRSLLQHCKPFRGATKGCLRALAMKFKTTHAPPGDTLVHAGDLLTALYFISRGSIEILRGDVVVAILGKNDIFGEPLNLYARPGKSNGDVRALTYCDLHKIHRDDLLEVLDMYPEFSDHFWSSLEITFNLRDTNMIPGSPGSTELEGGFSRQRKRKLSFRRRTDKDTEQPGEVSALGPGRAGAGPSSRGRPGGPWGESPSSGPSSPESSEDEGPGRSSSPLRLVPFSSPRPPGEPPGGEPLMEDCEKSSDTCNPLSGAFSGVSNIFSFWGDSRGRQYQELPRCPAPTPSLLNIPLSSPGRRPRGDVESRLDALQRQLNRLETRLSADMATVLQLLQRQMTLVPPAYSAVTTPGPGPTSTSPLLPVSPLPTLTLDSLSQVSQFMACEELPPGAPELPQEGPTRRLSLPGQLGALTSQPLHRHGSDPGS

[3] = target: T1, Voltage-dependent T-type calcium channel subunit alpha-1G; assay: Inhibition of alpha-1G calcium channel in human HEK293 cells by whole-cell patch-clamp method; type: cell-based
Outline: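 Whole-cell recordings used α1G T-type channels. Pipette solution (mM): 130 KCl, 11 EGTA, 5 Mg-ATP, 10 HEPES, pH 7.4. Bath (mM): 140 NaCl, 2 CaCl2, 10 HEPES, 10 glucose, pH 7.4. Currents were evoked every 15 s by a 50 ms step from −100 to −30 mV. IC50 for peak-current inhibition came from dose-response curve fitting of raw data.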

HEK293 = assay: Selectivity ratio of IC50 for human ERG to IC50 for alpha-1G calcium channel in human HEK293 cells; type: cell-based
[4] = Cmax in ICR mouse plasma at 10 mg/kg, po; type: ADME, organism-based; design: dose 10 mg/kg, route oral
Outline: (§1)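 ICR mice were dosed orally at 10 mg/kg, with n = 3 per time point. Plasma and brain concentrations were followed over time. Cmax, Tmax, AUClast, AUC0-∞ and terminal half-life were taken from the concentration–time profiles, and values are means.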

[5] = Ratio of AUC in brain to AUC in plasma of ICR mouse at 10 mg/kg, po; type: ADME, organism-based; design: dose 10 mg/kg, route oral
Outline: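 ICR mice dosed orally at 10 mg/kg; plasma and brain sampled over time (n = 3 per time point). AUC (taken as dose/clearance) computed for each matrix from mean concentration–time profiles; brain-to-plasma ratio reported as AUCbrain/AUCplasma […], from mean values.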

[6] = AUClast in ICR mouse plasma at 10 mg/kg, po; type: ADME, organism-based; design: time 0 - last, dose 10 mg/kg, route oral
Outline: as §1

[7] = (§2) AUClast in ICR mouse brain at 10 mg/kg, po; type: ADME, organism-based; design: time 0 - last, dose 10 mg/kg, route oral; conditions: ICR, brain
Outline: as §1

[8] = Tmax in ICR mouse plasma at 10 mg/kg, po; type: ADME, organism-based; design: dose 10 mg/kg, route oral
Outline: as §1

[9] = Tmax in ICR mouse brain at 10 mg/kg, po; type: ADME, organism-based; design: dose 10 mg/kg, route oral
Outline: as §1

[10] = Oral bioavailability in ICR mouse at 10 mg/kg; type: ADME, organism-based; conditions: in vivo
[11] = Terminal half life in ICR mouse brain at 10 mg/kg, po; type: ADME, organism-based; design: dose 10 mg/kg, route oral; conditions: read-out: beta t1/2
Outline: as §1

Brain [12] = assay: AUC (0 to infinity) in ICR mouse brain at 10 mg/kg, po; type: ADME, organism-based; design: dose 10 mg/kg, route oral, time infinity; conditions: in vivo
Outline: as §1

[13] = AUC (0 to infinity) in ICR mouse plasma at 10 mg/kg, po; type: ADME, organism-based; design: time infinity, dose 10 mg/kg, route oral
Outline: as §1

[14] = Terminal half life in ICR mouse plasma at 10 mg/kg, po; type: ADME, organism-based; design: dose 10 mg/kg, route oral; conditions: read-out: beta t1/2
Outline: as §1

[15] = Cmax in ICR mouse brain at 10 mg/kg, po; type: ADME, organism-based; design: dose 10 mg/kg, route oral
Outline: as §1

Brain [16] = assay: as §2; type: ADME, organism-based; design: time 0 - last, dose 10 mg/kg, route oral; conditions: in vivo
Outline: as §1

T1 sequence (O43497 whole entry): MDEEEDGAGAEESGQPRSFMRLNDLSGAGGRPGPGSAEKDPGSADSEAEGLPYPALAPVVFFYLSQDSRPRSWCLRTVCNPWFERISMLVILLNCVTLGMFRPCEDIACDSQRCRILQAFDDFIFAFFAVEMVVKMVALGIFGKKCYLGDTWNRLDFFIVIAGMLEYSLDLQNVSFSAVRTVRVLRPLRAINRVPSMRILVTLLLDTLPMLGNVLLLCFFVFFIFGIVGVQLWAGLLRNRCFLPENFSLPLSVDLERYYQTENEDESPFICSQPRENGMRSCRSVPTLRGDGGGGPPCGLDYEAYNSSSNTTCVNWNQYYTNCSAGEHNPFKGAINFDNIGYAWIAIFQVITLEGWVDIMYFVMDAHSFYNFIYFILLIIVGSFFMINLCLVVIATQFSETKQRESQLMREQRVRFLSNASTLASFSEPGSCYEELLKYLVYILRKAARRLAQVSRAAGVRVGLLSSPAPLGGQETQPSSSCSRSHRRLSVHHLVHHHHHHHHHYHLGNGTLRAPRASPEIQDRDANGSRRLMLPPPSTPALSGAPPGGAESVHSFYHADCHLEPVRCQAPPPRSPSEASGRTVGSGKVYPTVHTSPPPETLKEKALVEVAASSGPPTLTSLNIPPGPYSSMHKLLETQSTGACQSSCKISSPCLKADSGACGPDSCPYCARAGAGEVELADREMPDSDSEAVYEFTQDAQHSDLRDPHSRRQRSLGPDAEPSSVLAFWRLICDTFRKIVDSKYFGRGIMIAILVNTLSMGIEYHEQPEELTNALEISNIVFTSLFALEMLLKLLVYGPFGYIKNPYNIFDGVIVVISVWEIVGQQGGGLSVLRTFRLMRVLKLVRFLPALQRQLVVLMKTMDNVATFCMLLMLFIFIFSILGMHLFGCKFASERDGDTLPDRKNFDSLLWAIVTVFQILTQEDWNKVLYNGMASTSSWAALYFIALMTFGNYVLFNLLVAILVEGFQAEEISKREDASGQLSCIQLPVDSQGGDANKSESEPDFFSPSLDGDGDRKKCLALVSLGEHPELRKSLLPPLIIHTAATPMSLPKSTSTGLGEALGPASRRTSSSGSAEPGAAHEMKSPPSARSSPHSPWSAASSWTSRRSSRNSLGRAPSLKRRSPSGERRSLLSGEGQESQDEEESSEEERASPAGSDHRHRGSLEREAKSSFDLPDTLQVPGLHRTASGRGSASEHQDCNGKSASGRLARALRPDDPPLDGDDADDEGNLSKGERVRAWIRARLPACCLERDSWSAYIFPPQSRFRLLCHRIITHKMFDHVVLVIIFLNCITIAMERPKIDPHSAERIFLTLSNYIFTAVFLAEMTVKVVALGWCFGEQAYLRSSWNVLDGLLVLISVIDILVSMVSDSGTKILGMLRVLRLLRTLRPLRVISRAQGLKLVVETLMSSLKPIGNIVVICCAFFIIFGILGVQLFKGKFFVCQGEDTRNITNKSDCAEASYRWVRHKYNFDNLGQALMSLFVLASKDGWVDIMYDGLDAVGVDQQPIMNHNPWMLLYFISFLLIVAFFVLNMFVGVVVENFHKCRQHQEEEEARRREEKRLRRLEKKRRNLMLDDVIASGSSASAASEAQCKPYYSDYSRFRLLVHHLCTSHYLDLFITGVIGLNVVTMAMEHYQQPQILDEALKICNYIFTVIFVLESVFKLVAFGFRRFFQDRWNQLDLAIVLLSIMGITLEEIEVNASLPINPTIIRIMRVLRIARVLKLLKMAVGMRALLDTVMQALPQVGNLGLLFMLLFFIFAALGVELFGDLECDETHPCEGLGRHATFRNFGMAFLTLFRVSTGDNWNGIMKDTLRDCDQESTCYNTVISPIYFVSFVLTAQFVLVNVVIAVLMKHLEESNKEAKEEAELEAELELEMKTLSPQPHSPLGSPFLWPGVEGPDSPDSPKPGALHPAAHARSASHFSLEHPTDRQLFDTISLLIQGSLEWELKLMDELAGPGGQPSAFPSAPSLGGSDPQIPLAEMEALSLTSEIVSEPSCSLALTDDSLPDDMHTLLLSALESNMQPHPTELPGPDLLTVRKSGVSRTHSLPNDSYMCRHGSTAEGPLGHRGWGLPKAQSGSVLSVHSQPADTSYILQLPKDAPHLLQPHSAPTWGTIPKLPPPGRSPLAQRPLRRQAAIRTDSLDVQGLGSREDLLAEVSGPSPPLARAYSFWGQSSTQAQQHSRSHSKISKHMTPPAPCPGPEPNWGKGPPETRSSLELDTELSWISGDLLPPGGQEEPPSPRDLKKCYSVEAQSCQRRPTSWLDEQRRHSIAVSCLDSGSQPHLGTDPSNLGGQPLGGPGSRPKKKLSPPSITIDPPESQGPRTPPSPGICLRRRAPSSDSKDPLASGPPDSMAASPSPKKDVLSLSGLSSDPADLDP

Work on O[C@H](COc1ccc(C(F)(F)F)cc1)CN1CCN(Cc2cccc(Cl)c2)CC1 yielded an inhibition [1] of 43.4%.
For COc1cccc(N2CCN(C[C@@H](O)COc3ccc(Cl)cc3)CC2)c1, the inhibition [1] was 44.6%.
With O[C@H](COc1ccc(Cl)cc1)CN1CCN(c2ccc(F)cc2)CC1 the inhibition [1] was 28.3%.
Molecule O[C@H](COc1ccc(F)cc1)CN1CCN(Cc2ccccc2F)CC1 has an inhibition [1] of 20.3%.
O[C@@H](COc1ccc(C(F)(F)F)cc1)CN1CCN(Cc2ccc(Cl)c(Cl)c2)CC1 gave an inhibition [1] of 38.8%, an IC50 [2] of 9200 nM and an IC50 [3] of 1270 nM. For the same molecule, the Ratio IC50 (HEK293) was 7.24.
In the case of COc1cccc(N2CCN(C[C@H](O)COc3ccc(C(F)(F)F)cc3)CC2)c1, the Cmax [4] is reported as 1570 ng/mL, the Kp [5] is reported as 3.46 and the AUC(0-t) [6] is reported as 3140 ng·h/mL. The AUC(0-t) [7] was 8290 ng·h/mL, the Tmax [8] was 15 min and the Tmax [9] was 15 min. For the same molecule, the inhibition [1] was 68.5%, the bioavailability [10] was 67.2% and the half-life [11] was 474 min. It also gave an AUC (Brain [12]) of 686.6 µg·min/g, an IC50 [2] of 4080 nM and an AUC(0-inf) [13] of 3300 ng·h/mL. It also gave an IC50 [3] of 480 nM, a Ratio IC50 (HEK293) of 8.5 and a half-life [14] of 102 min. For the same molecule, the Cmax [15] was 4660 ng/mL.
Work on O[C@H](COc1ccc(Cl)cc1)CN1CCN(Cc2c(F)cccc2Cl)CC1 yielded an inhibition [1] of 54.4%, an IC50 [2] of 2070 nM and an IC50 [3] of 1420 nM. For the same molecule, the Ratio IC50 (HEK293) was 1.46.
In the case of O[C@H](COc1ccc(C(F)(F)F)cc1)CN1CCN(c2ccc(F)cc2)CC1, the inhibition [1] is reported as 59.2% and the IC50 [3] is reported as 15500 nM.
Work on O[C@@H](COc1ccc(F)cc1)CN1CCN(c2ccc(F)cc2)CC1 yielded an inhibition [1] of 47.5%.
O[C@@H](COc1ccc(C(F)(F)F)cc1)CN1CCN(Cc2ccccc2F)CC1 showed an inhibition [1] of 45.5%.
For COc1ccccc1N1CCN(C[C@H](O)COc2ccc(Cl)cc2)CC1, the inhibition [1] was 48.8%.
In the case of O[C@H](COc1ccc(F)cc1)CN1CCN(c2ccc(F)cc2)CC1, the inhibition [1] is reported as 50%.
With COc1ccccc1N1CCN(C[C@@H](O)COc2ccc(C(F)(F)F)cc2)CC1 the inhibition [1] was 56.2%, the IC50 [2] was 3950 nM and the IC50 [3] was 1790 nM. It also gave a Ratio IC50 (HEK293) of 2.21.
For O[C@@H](COc1ccc(F)cc1)CN1CCN(Cc2ccccc2F)CC1, the inhibition [1] was 23.8%.
In the case of O[C@H](COc1ccc(F)cc1)CN1CCN(Cc2cccc(Cl)c2)CC1, the inhibition [1] is reported as 65.8% and the IC50 [3] is reported as 2580 nM.
O[C@@H](COc1ccc(C(F)(F)F)cc1)CN1CCN(Cc2cccc(Cl)c2)CC1 showed an inhibition [1] of 43.1%.
With COc1ccccc1N1CCN(C[C@H](O)COc2ccc(C(F)(F)F)cc2)CC1 the inhibition [1] was 50.8%.
Work on O[C@@H](COc1ccc(C(F)(F)F)cc1)CN1CCN(Cc2c(F)cccc2Cl)CC1 yielded an inhibition [1] of 44.6%.
O[C@@H](COc1ccc(F)cc1)CN1CCN(Cc2ccc(Cl)cc2)CC1 showed an inhibition [1] of 50.1%.
Molecule O[C@@H](COc1ccc(Cl)cc1)CN1CCN(Cc2ccc(Cl)c(Cl)c2)CC1 has an inhibition [1] of 48.6%.
Work on O[C@H](COc1ccc(C(F)(F)F)cc1)CN1CCN(Cc2ccc(Cl)cc2)CC1 yielded an inhibition [1] of 56.6% and an IC50 [3] of 4230 nM.
Work on COc1cccc(N2CCN(C[C@@H](O)COc3ccc(F)cc3)CC2)c1 yielded an inhibition [1] of 61.3% and an IC50 [3] of 12000 nM.
O[C@@H](COc1ccc(F)cc1)CN1CCN(c2ccccc2F)CC1 showed an inhibition [1] of 51.1%.
O[C@H](COc1ccc(F)cc1)CN1CCN(Cc2ccc(Cl)cc2)CC1 gave an inhibition [1] of 65.8%, an IC50 [2] of 1350 nM and an IC50 [3] of 1560 nM. The Ratio IC50 (HEK293) was 0.87.
O[C@@H](COc1ccc(Cl)cc1)CN1CCN(c2ccccc2F)CC1 showed an inhibition [1] of 46.9%.
With COc1ccccc1N1CCN(C[C@@H](O)COc2ccc(F)cc2)CC1 the inhibition [1] was 50.7%.
Molecule O[C@@H](COc1ccc(C(F)(F)F)cc1)CN1CCN(c2ccc(F)cc2)CC1 has an inhibition [1] of 53.7%.
Work on O[C@H](COc1ccc(F)cc1)CN1CCN(Cc2ccc(Cl)c(Cl)c2)CC1 yielded an inhibition [1] of 64.2%, an IC50 [2] of 290 nM and an IC50 [3] of 230 nM. For the same molecule, the Ratio IC50 (HEK293) was 1.26.
Molecule O[C@H](COc1ccc(Cl)cc1)CN1CCN(c2ccccc2F)CC1 has an inhibition [1] of 35.9%.
Molecule O[C@@H](COc1ccc(F)cc1)CN1CCN(Cc2cccc(Cl)c2)CC1 has an inhibition [1] of 61.1% and an IC50 [3] of 2100 nM.
Work on COc1cccc(N2CCN(C[C@H](O)COc3ccc(Cl)cc3)CC2)c1 yielded an inhibition [1] of 46%.
O[C@H](COc1ccc(C(F)(F)F)cc1)CN1CCN(c2ccccc2F)CC1 showed an inhibition [1] of 48.9%.
For O[C@@H](COc1ccc(F)cc1)CN1CCN(Cc2c(F)cccc2Cl)CC1, the inhibition [1] was 56.5% and the IC50 [3] was 12300 nM.
For COc1cccc(N2CCN(C[C@@H](O)COc3ccc(C(F)(F)F)cc3)CC2)c1, the inhibition [1] was 43.9%.
Molecule O[C@@H](COc1ccc(Cl)cc1)CN1CCN(Cc2ccc(Cl)cc2)CC1 has an inhibition [1] of 42.1%.
In the case of O[C@@H](COc1ccc(Cl)cc1)CN1CCN(c2ccc(F)cc2)CC1, the inhibition [1] is reported as 39.7%.
O[C@H](COc1ccc(Cl)cc1)CN1CCN(Cc2ccc(Cl)c(Cl)c2)CC1 showed an inhibition [1] of 41.2%.
For O[C@H](COc1ccc(F)cc1)CN1CCN(Cc2c(F)cccc2Cl)CC1, the inhibition [1] was 62.1% and the IC50 [3] was 11400 nM.
Work on O[C@H](COc1ccc(C(F)(F)F)cc1)CN1CCN(Cc2ccccc2F)CC1 yielded an inhibition [1] of 48.6%.
O[C@H](COc1ccc(F)cc1)CN1CCN(c2ccccc2F)CC1 showed an inhibition [1] of 42%.
O[C@H](COc1ccc(Cl)cc1)CN1CCN(Cc2cccc(Cl)c2)CC1 showed an inhibition [1] of 52.2%.
With COc1ccccc1N1CCN(C[C@@H](O)COc2ccc(Cl)cc2)CC1 the inhibition [1] was 47.4%.
In the case of O[C@H](COc1ccc(C(F)(F)F)cc1)CN1CCN(Cc2ccc(Cl)c(Cl)c2)CC1, the inhibition [1] is reported as 45.6%.
Work on O[C@@H](COc1ccc(C(F)(F)F)cc1)CN1CCN(c2ccccc2F)CC1 yielded an inhibition [1] of 50.2%.
O[C@@H](COc1ccc(C(F)(F)F)cc1)CN1CCN(Cc2ccc(Cl)cc2)CC1 showed an inhibition [1] of 61.5%.
Molecule O[C@@H](COc1ccc(F)cc1)CN1CCN(Cc2ccc(Cl)c(Cl)c2)CC1 has an inhibition [1] of 69.5%, an IC50 [2] of 870 nM and an IC50 [3] of 100 nM. It also gave a Ratio IC50 (HEK293) of 8.7.
O[C@H](COc1ccc(Cl)cc1)CN1CCN(Cc2ccc(Cl)cc2)CC1 gave an inhibition [1] of 56.5% and an IC50 [3] of 1080 nM.
O[C@H](COc1ccc(Cl)cc1)CN1CCN(Cc2ccccc2F)CC1 showed an inhibition [1] of 41.5%.
COc1ccccc1N1CCN(C[C@H](O)COc2ccc(F)cc2)CC1 showed an inhibition [1] of 41%.
Molecule O[C@@H](COc1ccc(Cl)cc1)CN1CCN(Cc2cccc(Cl)c2)CC1 has an inhibition [1] of 46%.
O[C@@H](COc1ccc(Cl)cc1)CN1CCN(Cc2ccccc2F)CC1 gave an inhibition [1] of 35.8%.
O[C@@H](COc1ccc(Cl)cc1)CN1CCN(Cc2c(F)cccc2Cl)CC1 showed an inhibition [1] of 40.9%.
O[C@H](COc1ccc(C(F)(F)F)cc1)CN1CCN(Cc2c(F)cccc2Cl)CC1 gave a Cmax [4] of 197 ng/mL, a Kp [5] of 7.63 and an AUC(0-t) [6] of 260 ng·h/mL. The AUClast (Brain [16]) was 119.1 µg·min/g, the Tmax [8] was 15 min and the Tmax [9] was 30 min. The inhibition [1] was 55.1%, the bioavailability [10] was 9.94% and the half-life [11] was 186 min. For the same molecule, the IC50 [2] was 14000 nM, the AUC(0-inf) [13] was 276 ng·h/mL and the IC50 [3] was 760 nM. For the same molecule, the Ratio IC50 (HEK293) was 18.4, the half-life [14] was 56.5 min and the Cmax [15] was 870 ng/mL.
Work on COc1cccc(N2CCN(C[C@H](O)COc3ccc(F)cc3)CC2)c1 yielded an inhibition [1] of 44.5%.
